Measured values reported in ChEMBL document CHEMBL1949493, “Discovery of s-nitrosoglutathione reductase inhibitors: potential agents for the treatment of asthma and other inflammatory diseases” (ACS Med Chem Lett, 2011).
Activity calls are given as the source filed them. The rule behind the calls is not given here.

Legend:
[1] = Inhibition of S-nitrosoglutathione reductase expressed in Escherichia coli using GSNO as substrate measured for 3 mins by spectrophotometry
Mus musculus [2] = experiment: Antiinflammatory activity in C57B1/6 mouse IBD model assessed as inhibition of DSS-induced inflammatory response at 1 mg/kg, iv or po administered for 10 days from 2 days prior to and up to 2 days post DSS-challenge; format: functional, organism-based; parameters: dose 1 mg/kg
Procedure, shortened: (§1)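 Mouse model of DSS-induced IBD. Dosing was oral or IV at 1 and 10 mg/kg/day for 10 days.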

Mus musculus [3] = experiment: Antiasthmatic activity in ovalbumin-sensitized BALB/c mouse assessed as inhibition of methacholine-induced bronchoconstriction at 0.0005 to 30 mg/kg, iv administered from 30 mins to 48 hrs prior to assessment by whole body plethysmography
[4] = Oral bioavailability in BALB/c mouse at 10 mg/kg; format: ADME, organism-based; details: in vivo
Rattus norvegicus = species on record: Rattus norvegicus; experiment: Antihypertensive activity in rat DAHL/S model assessed as reduction in high dietary salt-induced hypertension
Mus musculus [5] = experiment: Antiinflammatory activity in C57B1/6 mouse IBD model assessed as inhibition of DSS-induced inflammatory response at 10 mg/kg, iv or po administered for 10 days from 2 days prior to and up to 2 days post DSS-challenge; format: functional, organism-based; parameters: dose 10 mg/kg; procedure, shortened: as §1
Mus musculus [6] = experiment: Antiasthmatic activity in ovalbumin-sensitized BALB/c mouse assessed as inhibition of ovalbumin-induced easonophil infiltration into lungs at 0.0005 to 30 mg/kg, iv administered from 30 mins to 72 hrs prior to assesment by light microscopy; format: functional, organism-based
Procedure, shortened: (§2)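 Ovalbumin-induced asthma model in mice, dosed by single IV administration. Read-out was eosinophil infiltration into the lungs.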

[7] = Plasma clearance in BALB/c mouse at 2 mg/kg, iv; format: ADME, organism-based; parameters: dose 2 mg/kg, route intravenous
Mus musculus [8] = experiment: Antiasthmatic activity in C57B1/6 mouse COPD model assessed as inhibition of porcine pancreatic elastase-induced emphysema at 0.1 to 10 mg/kg, po after 7 to 14 days by light microscopy; format: functional, organism-based
[9] = Toxicity in iv dosed CD-1 mouse administered qd for 4 days measured on day 5; format: organism-based; details: in vivo
Procedure, shortened: (§3)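 Read-out was the no observable adverse effect level (NOAEL) in mg/kg/day.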

[10] = Toxicity in po dosed CD-1 mouse administered qd for 4 days measured on day 5; format: organism-based; details: in vivo; procedure, shortened: as §3
Mus musculus [11] = experiment: Antiasthmatic activity in ovalbumin-sensitized iv dosed BALB/c mouse assessed as inhibition of methacholine-induced bronchoconstriction administered from 30 mins to 48 hrs prior to metacholine-challenge by whole body plethysmography; format: functional, organism-based
[12] = target: Voltage-gated inwardly rectifying potassium channel KCNH2 (Homo sapiens, UniProt Q12809); experiment: Inhibition of human ERG
Chain of Voltage-gated inwardly rectifying potassium channel KCNH2 (Q12809 whole entry): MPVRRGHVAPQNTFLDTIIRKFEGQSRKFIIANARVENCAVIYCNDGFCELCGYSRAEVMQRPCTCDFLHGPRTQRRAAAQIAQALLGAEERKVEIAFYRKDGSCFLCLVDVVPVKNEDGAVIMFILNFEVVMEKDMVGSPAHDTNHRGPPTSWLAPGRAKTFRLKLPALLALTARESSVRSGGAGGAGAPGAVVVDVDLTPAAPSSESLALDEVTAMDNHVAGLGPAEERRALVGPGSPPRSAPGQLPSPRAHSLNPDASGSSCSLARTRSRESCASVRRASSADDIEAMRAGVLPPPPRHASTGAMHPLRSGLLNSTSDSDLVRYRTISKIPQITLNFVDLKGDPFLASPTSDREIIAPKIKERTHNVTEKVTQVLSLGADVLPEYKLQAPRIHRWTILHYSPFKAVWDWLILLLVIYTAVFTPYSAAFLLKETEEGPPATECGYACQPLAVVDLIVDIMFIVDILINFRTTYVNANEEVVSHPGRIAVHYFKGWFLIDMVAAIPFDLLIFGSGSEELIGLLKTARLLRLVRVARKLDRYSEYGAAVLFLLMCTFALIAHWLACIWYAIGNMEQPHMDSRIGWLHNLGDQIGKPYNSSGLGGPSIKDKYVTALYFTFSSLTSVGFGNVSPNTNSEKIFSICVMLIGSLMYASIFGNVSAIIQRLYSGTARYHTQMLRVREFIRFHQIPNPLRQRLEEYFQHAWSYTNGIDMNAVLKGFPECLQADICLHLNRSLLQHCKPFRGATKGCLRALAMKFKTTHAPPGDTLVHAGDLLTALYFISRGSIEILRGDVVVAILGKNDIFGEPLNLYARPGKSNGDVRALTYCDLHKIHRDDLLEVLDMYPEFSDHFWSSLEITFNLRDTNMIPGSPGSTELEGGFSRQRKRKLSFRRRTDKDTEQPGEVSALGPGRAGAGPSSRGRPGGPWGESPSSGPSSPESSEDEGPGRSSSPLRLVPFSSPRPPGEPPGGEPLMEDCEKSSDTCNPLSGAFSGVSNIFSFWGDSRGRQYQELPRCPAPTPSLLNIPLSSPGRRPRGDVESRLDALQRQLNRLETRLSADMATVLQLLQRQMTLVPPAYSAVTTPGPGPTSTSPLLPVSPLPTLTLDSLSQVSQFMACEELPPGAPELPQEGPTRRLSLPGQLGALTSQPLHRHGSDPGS

Mus musculus [13] = experiment: Antiasthmatic activity in ovalbumin-sensitized BALB/c mouse assessed as inhibition of ovalbumin-induced easonophil infiltration in lungs at >/= 0.0005 mg/kg, iv administered from 30 mins to 72 hrs prior to assessment by light microscopy; format: functional, organism-based; parameters: dose 0.0005 mg/kg; procedure, shortened: as §2
Mus musculus [14] = experiment: Antiasthmatic activity in ovalbumin-sensitized BALB/c mouse assessed as inhibition of methacholine-induced bronchoconstriction at >/= 0.01 mg/kg, iv administered from 30 mins to 48 hrs prior to metacholine-challenge by whole body plethysmography; format: functional, organism-based; parameters: dose 0.01 mg/kg
Mus musculus [15] = experiment: Antiasthmatic activity in ovalbumin-sensitized BALB/c mouse assessed as inhibition of methacholine-induced bronchoconstriction at >/= 0.01 mg/kg, iv administered prior to metacholine-challenge by whole body plethysmography; format: functional, organism-based; parameters: dose 0.01 mg/kg; details: TDE = time-dependent effect
Salmonella typhimurium = experiment: Mutagenic activity in Salmonella Typhimurium; format: toxicity, organism-based; details: salmonella enterica subsp. enterica serovar typhimurium
Homo sapiens = species on record: Homo sapiens; experiment: Inhibition of human recombinant delta2 opioid receptor at 10 uM by radioligand displacement assay
Procedure, shortened: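 Off-target screen measuring percent inhibition of receptor radioligand binding, with test compound at 10 μM.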

## Cc1cc(C(N)=O)ccc1-n1c(CCc2nnn[nH]2)ccc1-c1ccc(Br)cc1
[1]
  IC50: 190 nM

## COc1ccc(-c2ccc(CCC(=O)O)n2-c2ccc(C(N)=O)cc2F)cc1
[1]
  IC50: 240 nM

## Oc1ccc(-n2c(CCc3nnn[nH]3)ccc2-c2ccc(Br)cc2)cc1
[1]
  IC50: 450 nM

## COc1ccc(-c2ccc(CCc3nnn[nH]3)n2-c2ccc(C(N)=O)cc2C)cc1
[1]
  IC50: 1530 nM

## Cc1cc(C(N)=O)ccc1-n1c(CCC(=O)O)ccc1-c1ccc(C(N)=O)cc1
[1]
  IC50: 3920 nM

## Cc1cc(C(N)=O)ccc1-n1c(CCC(=O)O)ccc1-c1ccc(C(F)(F)F)cc1
[1]
  IC50: 3990 nM

## Cc1cc(C(N)=O)ccc1-n1c(CCC(=O)O)ccc1-c1ccc(Cl)cc1O
Mus musculus [2]
  Activity: Active
Mus musculus [3]
  Activity: Active
[4]
  bioavailability: 2.72%
Rattus norvegicus
  Activity: Active
Mus musculus [5]
  Activity: Active
Mus musculus [6]
  Activity: Active
[7]
  clearance: 33.4 mL/min/kg
Mus musculus [8]
  Activity: Active
[1]
  IC50: 55 nM

## Cc1cc(C(N)=O)ccc1-n1c(CCC(=O)O)ccc1-c1ccccc1
[4]
  bioavailability: 46.8%
[7]
  clearance: 11.8 mL/min/kg
[1]
  IC50: 360 nM

## Oc1ccc(-n2c(Cc3nnn[nH]3)ccc2-c2ccc(-n3ccnc3)cc2)cc1
[1]
  IC50: 18 nM

## Cc1cc(C(N)=O)ccc1-n1c(CCC(=O)O)ccc1-c1ccc(Cl)cc1NC=O
[1]
  IC50: 580 nM

## CCCOc1cc(Cl)ccc1-c1ccc(CCC(=O)O)n1-c1ccc(C(N)=O)cc1C
[1]
  IC50: 110 nM

## COc1ccc(-c2ccc(CCC(=O)O)n2-c2ccc(C(N)=O)cc2Cl)cc1
[1]
  IC50: 190 nM

## COc1cc(Cl)ccc1-c1ccc(CCC(=O)O)n1-c1ccc(C(N)=O)cc1C
Mus musculus [2]
  Activity: Active
Mus musculus [3]
  Activity: Active
[4]
  bioavailability: 22.4%
Rattus norvegicus
  Activity: Active
Mus musculus [5]
  Activity: Active
Mus musculus [6]
  Activity: Active
[7]
  clearance: 20.2 mL/min/kg
Mus musculus [8]
  Activity: Active
[1]
  IC50: 56 nM

## Cc1cc(C(N)=O)ccc1-n1c(CCC(=O)O)ccc1-c1ccc(Cl)cc1N(C)C
[1]
  IC50: 350 nM

## Oc1ccc(-n2c(Cc3nnn[nH]3)ccc2-c2ccc(Br)cc2)cc1
[1]
  IC50: 4350 nM

## Cc1cc(C(N)=O)ccc1-n1c(Cc2nnn[nH]2)ccc1-c1ccc(Br)cc1
[1]
  IC50: 560 nM

## Cc1cc(C(N)=O)ccc1-n1c(CCC(=O)O)ccc1-c1ccc(O)cc1
[1]
  IC50: 160 nM

## Cc1cc(C(N)=O)ccc1-n1c(CCC(=O)O)ccc1-c1ccc(C#N)cc1
[4]
  bioavailability: 16.3%
[7]
  clearance: 25.5 mL/min/kg
[1]
  IC50: 563 nM

## COc1cc(Br)ccc1-c1ccc(CCC(=O)O)n1-c1ccc(C(N)=O)cc1C
[4]
  bioavailability: 21.8%
[7]
  clearance: 22.4 mL/min/kg
[1]
  IC50: 96 nM

## COc1ccc(-c2ccc(CCC(=O)O)n2-c2ccc(C(N)=O)cc2C)cc1
Mus musculus [2]
  Activity: Active
Mus musculus [3]
  Activity: Active
[9]
  NOAEL at 96 h: 50 mg/kg
Rattus norvegicus
  Activity: Active
Mus musculus [5]
  Activity: Active
Mus musculus [6]
  Activity: Active
Mus musculus [8]
  Activity: Active
[1]
  IC50: 210 nM

## COc1ccc(-c2ccc(CCC(=O)O)n2-c2ccc(C(N)=O)cc2C(F)(F)F)cc1
[1]
  IC50: 450 nM

## Cc1cc(C(N)=O)ccc1-n1c(CCC(=O)O)ccc1-c1ccc(Cl)cc1C(N)=O
[1]
  IC50: 160 nM

## Cc1cc(C(N)=O)ccc1-n1c(CCC(=O)O)ccc1-c1ccc(-n2ccnc2)cc1 [N6022]
Mus musculus [2]
  Activity: Active
[10]
  NOAEL at 96 h: 100 mg/kg
Mus musculus [11]
  Activity: Dose-dependent effect
[9]
  NOAEL at 96 h: 30 mg/kg
[12]
  INH: > 100 µM
Mus musculus [13]
  Activity: Active
Mus musculus [5]
  Activity: Active
Mus musculus [14]
  Activity: Active
Mus musculus [15]
  Activity: tde
Salmonella typhimurium
  Activity: Non-toxic
[1]
  IC50: 20 nM
Homo sapiens
  inhibition: 66%

## Oc1ccc(-n2c(CCc3nnn[nH]3)ccc2-c2ccc(-n3ccnc3)cc2)cc1
[1]
  IC50: 300 nM

## NC(=O)c1ccc(-n2c(CCC(=O)O)ccc2-c2ccccc2)cc1
[4]
  bioavailability: 86.5%
[7]
  clearance: 8.9 mL/min/kg
[1]
  IC50: 570 nM

## Cc1cc(C(N)=O)ccc1-n1c(CCC(=O)O)ccc1-c1ccc(Cl)cc1C(F)(F)F
[1]
  IC50: 330 nM

## COc1ccc(-c2ccc(Cc3nnn[nH]3)n2-c2ccc(C(N)=O)cc2C)cc1
[1]
  IC50: 2910 nM

## Cc1cc(C(N)=O)ccc1-n1c(CCC(=O)O)ccc1-c1ccc(Br)cc1
Mus musculus [2]
  Activity: Active
Mus musculus [3]
  Activity: Active
[4]
  bioavailability: 18%
[9]
  NOAEL at 96 h: 50 mg/kg
Rattus norvegicus
  Activity: Active
Mus musculus [5]
  Activity: Active
Mus musculus [6]
  Activity: Active
[7]
  clearance: 21.4 mL/min/kg
Mus musculus [8]
  Activity: Active
[1]
  IC50: 160 nM

## COc1ccc(-c2ccc(CCC(=O)O)n2-c2ccc(C(N)=O)cc2)cc1
[1]
  IC50: 460 nM

## COc1ccc(-c2ccc(CCC(=O)O)n2-c2ccc(C(N)=O)cc2C)c(Cl)c1
[1]
  IC50: 200 nM

## Cc1cc(C(N)=O)ccc1-n1c(CCC(=O)O)ccc1-c1ccc(F)cc1
[1]
  IC50: 500 nM

## Cc1cc(C(N)=O)ccc1-n1c(CCC(=O)O)ccc1-c1ccc(Cl)cc1
[4]
  bioavailability: 20.7%
[7]
  clearance: 16 mL/min/kg
[1]
  IC50: 120 nM

## Cc1cc(C(N)=O)ccc1-n1c(CCC(=O)O)ccc1-c1ccc(Cl)cc1F
[1]
  IC50: 120 nM

## CCOc1cc(Cl)ccc1-c1ccc(CCC(=O)O)n1-c1ccc(C(N)=O)cc1C
[1]
  IC50: 170 nM

## Cc1cc(C(N)=O)ccc1-n1c(CCC(=O)O)ccc1-c1ccc(Cl)cc1Cl
[1]
  IC50: 160 nM
